Assay results taken from ChEMBL document CHEMBL1157689, “Synthesis and anti-HIV evaluation of water-soluble calixarene-based bithiazolyl podands” (Bioorg Med Chem, 2010).

Experiments:
[1] = system: Human immunodeficiency virus 1; assay: Antiviral activity against HIV1 3B infected in human MT4 cells assessed as protection from virus-induced cytopathogenicity by MTT assay; format: functional, organism-based; conditions: Human immunodeficiency virus 1, 3B
Procedure, shortened: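 HIV-1 IIIB replication in MT4 cells followed by virus-induced cytopathogenic effect. IC50 is the concentration protecting 50% of infected cells against cytopathogenicity. Values are averages of at least two or three separate experiments.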

[2] = Cytotoxicity against human MT4 cells by MTT assay; format: cell-based
Procedure, shortened: (§1)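 Uninfected CEM-SS, MT4 or PBMC cells exposed to compound, up to 100 μM for most compounds. CC50 is the concentration causing 50% death of uninfected cells. Values are averages of at least two or three separate experiments.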

[3] = Selectivity index, ratio of CC50 for human MT4 cells to IC50 for HIV1 3B infected in human MT4 cells; format: functional
Procedure, shortened: (§2)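 Selectivity index calculated as CC50/IC50 for each cell system: CEM-SS/HIV-1 LAI, MT4/HIV-1 IIIB, PBMC/HIV-1 Bal.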

[4] = Cytotoxicity against human CEM-SS cells by MTT assay; format: cell-based; procedure, shortened: as §1
[5] = Selectivity index, ratio of CC50 for human CEM-SS cells to IC50 for HIV1 LAI infected in human CEM-SS cells; format: functional; procedure, shortened: as §2
[6] = Cytotoxicity against human PBMC by MTT assay; format: cell-based; procedure, shortened: as §1
[7] = Selectivity index, ratio of CC50 for human PBMC to IC50 for HIV1 BaL infected in human PBMC; format: functional; procedure, shortened: as §2
[8] = system: Human immunodeficiency virus 1; assay: Antiviral activity against HIV1 BaL infected in human PBMC assessed as inhibition of viral replication by reverse transcriptase activity measurement; conditions: Human immunodeficiency virus 1, BaL
[9] = system: Human immunodeficiency virus 1; assay: Antiviral activity against HIV1 LAI infected in human CEM-SS cells assessed as inhibition of viral replication by reverse transcriptase activity measurement; conditions: Human immunodeficiency virus 1, LAI

Row | Compound | IC50 [1] | CC50 [2] | Ratio CC50/IC50 [3] | CC50 [4] | Ratio CC50/IC50 [5] | CC50 [6] | Ratio CC50/IC50 [7] | IC50 [8] | IC50 [9]
1 | O=C([O-])Cc1cc2c(O)c(c1)Cc1cc(CC(=O)[O-])cc(c1O)Cc1cc(CC(=O)[O-])cc(c1O)Cc1cc(CC(=O)[O-])cc(c1O)C2.[Na+].[Na+].[Na+].[Na+] | 44 µM | > 100 µM | >2.3 | > 100 µM | >1.2 | 100 µM | 10.5 | 9.5 µM | 81 µM
2 | O=P([O-])(O)Cc1cc2c(O)c(c1)Cc1cc(CP(=O)([O-])O)cc(c1O)Cc1cc(CP(=O)([O-])O)cc(c1O)Cc1cc(CP(=O)([O-])O)cc(c1O)C2.[Na+].[Na+].[Na+].[Na+] | > 100 µM | > 100 µM | – | > 100 µM | – | 78 µM | >1 | 70 µM | > 100 µM
3 | O=S(=O)([O-])c1cc2c(O)c(c1)Cc1cc(S(=O)(=O)[O-])cc(c1O)Cc1cc(S(=O)(=O)[O-])cc(c1O)Cc1cc(S(=O)(=O)[O-])cc(c1O)C2.[Na+].[Na+].[Na+].[Na+] | 38 µM | > 100 µM | >2.6 | > 100 µM | >1.2 | > 100 µM | >2 | 45 µM | 86 µM
4 | Cc1nc(-c2nc(COc3c4cc(CC(=O)[O-])cc3Cc3cc(CC(=O)[O-])cc(c3O)Cc3cc(CC(=O)[O-])cc(c3OCc3nc(-c5nc(C)c(C(=O)[O-])s5)sc3C(=O)[O-])Cc3cc(CC(=O)[O-])cc(c3O)C4)c(C(=O)[O-])s2)sc1C(=O)[O-].[Na+].[Na+].[Na+].[Na+].[Na+].[Na+].[Na+].[Na+] | 14 µM | > 100 µM | >7 | > 100 µM | >26 | 37 µM | <1 | > 37 µM | 5.3 µM
5 | Cc1csc(-c2nc(COc3c4cc(CC(=O)[O-])cc3Cc3cc(CC(=O)[O-])cc(c3O)Cc3cc(CC(=O)[O-])cc(c3OCc3csc(-c5nc(C)cs5)n3)Cc3cc(CC(=O)[O-])cc(c3O)C4)cs2)n1.[Na+].[Na+].[Na+].[Na+] | 16.5 µM | > 1000 µM | >60 | > 1000 µM | >36 | 230 µM | 8.3 | 27.7 µM | 28 µM
6 | Cc1csc(-c2nc(COc3c4cc(CP(=O)([O-])O)cc3Cc3cc(CP(=O)([O-])O)cc(c3O)Cc3cc(CP(=O)([O-])O)cc(c3OCc3csc(-c5nc(C)cs5)n3)Cc3cc(CP(=O)([O-])O)cc(c3O)C4)cs2)n1.[Na+].[Na+].[Na+].[Na+] | 14 µM | > 100 µM | >7 | > 100 µM | >6 | 92 µM | >1.7 | 57 µM | 15 µM
7 | Cc1cn([C@H]2C[C@H](N=[N+]=[N-])[C@@H](CO)O2)c(=O)[nH]c1=O [ZIDOVUDINE] | – | > 100 µM | – | > 100 µM | – | 75 µM | – | 0.0077 µM | 0.0051 µM
